Source: ChEMBL document CHEMBL3585296, “Flavonoids from Perovskia atriplicifolia and Their in Vitro Displacement of the Respective Radioligands for Human Opioid and Cannabinoid Receptors” (J Nat Prod, 2015)

Experiments:
[1] = target: T1, Delta-type opioid receptor (Homo sapiens, UniProt P41143); assay: Displacement of [3H]DPDPE from delta opioid receptor (unknown origin) transfected into HEK293 cells at 10 uM by microplate scintillation counting; format: cell-based
Outline: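 HEK293 cells stably expressing the δ opioid receptor were kept in DMEM with 0.2 mg/mL G418. Compound at 10 μM (triplicate dilutions) was incubated with 0.99 nM [3H]-DPDPE and 20 μg membrane for 60 min in 50 mM Tris-HCl, pH 7.4. Bound label was collected by GF/B filtration. Nonspecific binding was defined with 10 μM DPDPE. Results are given as % displacement.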

[2] = target: Cannabinoid receptor 1 (Homo sapiens) (UniProt P21554); assay: Displacement of [3H]-CP55940 from human CB1 receptor transfected into HEK293 cells at 10 uM by microplate scintillation counting; format: cell-based
Chain of Cannabinoid receptor 1 (Homo sapiens) (P21554 whole entry): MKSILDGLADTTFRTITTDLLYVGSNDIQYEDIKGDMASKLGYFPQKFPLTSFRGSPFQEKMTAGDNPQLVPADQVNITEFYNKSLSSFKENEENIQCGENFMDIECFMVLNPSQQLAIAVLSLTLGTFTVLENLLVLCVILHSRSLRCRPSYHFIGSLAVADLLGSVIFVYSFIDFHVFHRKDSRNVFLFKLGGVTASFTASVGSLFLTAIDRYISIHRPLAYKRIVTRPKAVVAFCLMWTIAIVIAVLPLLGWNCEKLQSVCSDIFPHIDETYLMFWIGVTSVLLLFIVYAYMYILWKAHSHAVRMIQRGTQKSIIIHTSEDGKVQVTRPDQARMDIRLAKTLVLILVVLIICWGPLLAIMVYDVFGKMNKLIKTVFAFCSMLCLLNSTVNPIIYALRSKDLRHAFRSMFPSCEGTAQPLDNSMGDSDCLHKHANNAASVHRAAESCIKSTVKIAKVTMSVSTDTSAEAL
Outline: (§1)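 HEK293 cells stably expressing cloned human CB1 or CB2 were grown in DMEM/F-12 with 0.5 mg/mL G418. Membranes were made by sonication and differential centrifugation. Compound at 10 μM (independent triplicate dilutions) was incubated with [3H]-CP 55,940, at 1.6975 nM for CB1 or 1.959 nM for CB2. Membrane was 5 μg for CB1 or 1 μg for CB2. Incubation was 90 min at 37 °C in Tris/EDTA/NaCl/0.2% BSA, pH 7.4. Bound label was collected on GF/C filters. Nonspecific binding was defined with 10 μM CP-55,940. Results are given as % displacement.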

[3] = target: Cannabinoid receptor 2 (Homo sapiens) (UniProt P34972); assay: Displacement of [3H]-CP55940 from human CB2 receptor transfected into HEK293 cells at 10 uM by microplate scintillation counting; format: cell-based; outline: as §1
Chain of Cannabinoid receptor 2 (Homo sapiens) (P34972 whole entry): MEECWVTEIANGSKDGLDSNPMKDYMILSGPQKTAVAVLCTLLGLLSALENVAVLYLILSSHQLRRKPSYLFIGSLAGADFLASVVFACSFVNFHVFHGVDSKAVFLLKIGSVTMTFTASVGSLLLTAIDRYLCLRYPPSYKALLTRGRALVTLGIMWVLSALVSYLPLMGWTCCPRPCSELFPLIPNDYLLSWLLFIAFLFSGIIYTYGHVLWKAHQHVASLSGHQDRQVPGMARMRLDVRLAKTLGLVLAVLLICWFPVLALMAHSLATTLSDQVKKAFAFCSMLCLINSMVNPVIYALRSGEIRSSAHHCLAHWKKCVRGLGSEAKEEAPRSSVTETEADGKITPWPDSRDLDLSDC

[4] = target: T1, Delta-type opioid receptor; assay: Displacement of [3H]DPDPE from delta opioid receptor (unknown origin) transfected into HEK293 cells by microplate scintillation counting; format: cell-based
[5] = target: T1, Delta-type opioid receptor; assay: Agonist activity at human delta opioid receptor transfected into HEK293 cells assessed as effect on [35S]-GTPgammaS binding at 300 uM; format: functional, cell-based
Outline: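 Modified GTPγ[35S] functional assay. Tested at 300 μM. Binding is expressed as percent of the maximal GTPγ[35S] binding given by the full agonist DPDPE.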

T1 sequence (P41143 whole entry): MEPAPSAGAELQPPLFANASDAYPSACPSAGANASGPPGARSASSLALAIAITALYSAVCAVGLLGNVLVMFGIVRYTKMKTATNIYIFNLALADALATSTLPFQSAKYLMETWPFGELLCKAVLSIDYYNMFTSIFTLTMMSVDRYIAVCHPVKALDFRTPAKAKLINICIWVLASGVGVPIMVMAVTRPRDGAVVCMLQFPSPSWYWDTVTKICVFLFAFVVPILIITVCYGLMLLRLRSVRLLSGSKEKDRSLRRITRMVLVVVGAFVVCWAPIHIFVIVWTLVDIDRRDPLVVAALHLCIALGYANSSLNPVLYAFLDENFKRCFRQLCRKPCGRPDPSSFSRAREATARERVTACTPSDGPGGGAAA

| Activity [1] | Activity [2] | Activity [3] | Ki [4] | Activity [5] | SMILES |
| --- | --- | --- | --- | --- | --- |
| 19.9% | 0.3% | 12.5% |  |  | COc1ccc(-c2cc(=O)c3c(O)c(OC)c(O)cc3o2)cc1OC |
| 86% | 3% | 4.2% | 3.1 µM | 32% | COc1ccc(-c2cc(=O)c3c(O)c(OC)c(OC)cc3o2)cc1OC |
| 79.9% | 19.3% | 13.5% | 8.4 µM | 48% | COc1ccc(-c2cc(=O)c3c(O)c(OC)c(O)cc3o2)cc1 [PECTOLINARIGENIN] |
| 31.6% | 1.7% | 8.3% | > 26 µM | 88% | COc1ccc(-c2cc(=O)c3c(O)c(OC)c(OC)cc3o2)cc1 [SALVIGENIN] |
